{
  "source": "paper PMC4415995",
  "about": "(Advances in Therapy, 2015)",
  "tested_on": "Japanese patients with T2DM",
  "experiment": "Plasma glucose concentrations, 7-day once-daily dosing",
  "type": "in vivo, human",
  "how_it_was_run": "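Plasma glucose was measured by a glucose dehydrogenase enzymatic UV method. Sampling was pre-breakfast/pre-dose and 0.5–24 h after breakfast on Day −1, after dosing on Days 1 and 7, and pre-breakfast on Days 11 and 14. Standardized ~600 kcal meals were given, with lunch and dinner at 4 and 12 h. AUC, Cmax and tmax were non-compartmental. MPG was the mean of the 0, 2, 4, 6, 12, 14 and 16 h values. LS mean difference vs placebo with 95% CI.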",
  "note": "Marks after values point to notes of the source that are not given here.",
  "data": [
    {"molecule": "CCOc1ccc(Cc2cc([C@@H]3S[C@H](CO)[C@@H](O)[C@H](O)[C@H]3O)c(OC)cc2C)cc1", "note": "[Luseogliflozin, (1S)-1,5-anhydro-1-[5-(4-ethoxybenzyl)-2-methoxy-4-methylphenyl]-1-thio-D-glucitol]", "values": [
      {"measurement": "FPG (24 h after dose)", "setting": "2.5 mg OD, Day 1", "result": "141 ± 23", "unit": "mg/dL"},
      {"measurement": "FPG (24 h after dose) LS mean difference vs placebo (95% CI)", "setting": "2.5 mg OD, Day 1", "result": "−23.0 (−31.6, −14.4)* mg/dL"},
      {"measurement": "MPG0–16h", "setting": "2.5 mg OD, Day 1", "result": "210 ± 35.7", "unit": "mg/dL"},
      {"measurement": "MPG0–16h LS mean difference vs placebo (95% CI)", "setting": "2.5 mg OD, Day 1", "result": "−23.8 (−33.7, −13.9)* mg/dL"},
      {"measurement": "Plasma glucose AUC0–4h (after breakfast)", "setting": "2.5 mg OD, Day 1", "result": "868 ± 166", "unit": "mg·h/dL"},
      {"measurement": "Plasma glucose AUC0–4h (after breakfast) LS mean difference vs placebo (95% CI)", "setting": "2.5 mg OD, Day 1", "result": "−106 (−159, −53.6)* mg h/dL"},
      {"measurement": "Plasma glucose AUC4–8h (after lunch)", "setting": "2.5 mg OD, Day 1", "result": "879 ± 176", "unit": "mg·h/dL"},
      {"measurement": "Plasma glucose AUC4–8h (after lunch) LS mean difference vs placebo (95% CI)", "setting": "2.5 mg OD, Day 1", "result": "−147 (−224, −69.0)* mg h/dL"},
      {"measurement": "Plasma glucose AUC12–16h (after dinner)", "setting": "2.5 mg OD, Day 1", "result": "944 ± 123", "unit": "mg·h/dL"},
      {"measurement": "Plasma glucose AUC12–16h (after dinner) LS mean difference vs placebo (95% CI)", "setting": "2.5 mg OD, Day 1", "result": "−71.1 (−123, −19.2)* mg h/dL"},
      {"measurement": "Plasma glucose C max0–4h (after breakfast)", "setting": "2.5 mg OD, Day 1", "result": "254 ± 48.7", "unit": "mg/dL"},
      {"measurement": "Plasma glucose C max4–8h (after lunch)", "setting": "2.5 mg OD, Day 1", "result": "250 ± 54.5", "unit": "mg/dL"},
      {"measurement": "Plasma glucose C max4–8h (after lunch) LS mean difference vs placebo (95% CI)", "setting": "2.5 mg OD, Day 1", "result": "−43.5 (−67.2, −19.7)* mg/dL"},
      {"measurement": "Plasma glucose C max12–16h (after dinner)", "setting": "2.5 mg OD, Day 1", "result": "279 ± 40.2", "unit": "mg/dL"},
      {"measurement": "Plasma glucose C max12–16h (after dinner) LS mean difference vs placebo (95% CI)", "setting": "2.5 mg OD, Day 1", "result": "−26.1 (−44.6, −7.60)* mg/dL"},
      {"measurement": "FPG (24 h after dose)", "setting": "2.5 mg OD, Day 7", "result": "122 ± 14", "unit": "mg/dL"},
      {"measurement": "FPG (24 h after dose) LS mean difference vs placebo (95% CI)", "setting": "2.5 mg OD, Day 7", "result": "−41.3 (−53.5, −29.0)* mg/dL"},
      {"measurement": "MPG0–16h", "setting": "2.5 mg OD, Day 7", "result": "181 ± 21.2", "unit": "mg/dL"},
      {"measurement": "MPG0–16h LS mean difference vs placebo (95% CI)", "setting": "2.5 mg OD, Day 7", "result": "−50.1 (−66.7, −33.4)* mg/dL"},
      {"measurement": "Plasma glucose AUC0–4h (after breakfast)", "setting": "2.5 mg OD, Day 7", "result": "738 ± 102", "unit": "mg·h/dL"},
      {"measurement": "Plasma glucose AUC0–4h (after breakfast) LS mean difference vs placebo (95% CI)", "setting": "2.5 mg OD, Day 7", "result": "−221 (−297, −145)* mg h/dL"},
      {"measurement": "Plasma glucose AUC4–8h (after lunch)", "setting": "2.5 mg OD, Day 7", "result": "802 ± 127", "unit": "mg·h/dL"},
      {"measurement": "Plasma glucose AUC4–8h (after lunch) LS mean difference vs placebo (95% CI)", "setting": "2.5 mg OD, Day 7", "result": "−250 (−348, −152)* mg h/dL"},
      {"measurement": "Plasma glucose AUC12–16h (after dinner)", "setting": "2.5 mg OD, Day 7", "result": "828 ± 63.2", "unit": "mg·h/dL"},
      {"measurement": "Plasma glucose AUC12–16h (after dinner) LS mean difference vs placebo (95% CI)", "setting": "2.5 mg OD, Day 7", "result": "−149 (−224, −73.6)* mg h/dL"},
      {"measurement": "Plasma glucose C max0–4h (after breakfast)", "setting": "2.5 mg OD, Day 7", "result": "219 ± 26.3", "unit": "mg/dL"},
      {"measurement": "Plasma glucose C max4–8h (after lunch)", "setting": "2.5 mg OD, Day 7", "result": "230 ± 30.0", "unit": "mg/dL"},
      {"measurement": "Plasma glucose C max4–8h (after lunch) LS mean difference vs placebo (95% CI)", "setting": "2.5 mg OD, Day 7", "result": "−65.6 (−94.0, −37.1)* mg/dL"},
      {"measurement": "Plasma glucose C max12–16h (after dinner)", "setting": "2.5 mg OD, Day 7", "result": "250 ± 23.3", "unit": "mg/dL"},
      {"measurement": "Plasma glucose C max12–16h (after dinner) LS mean difference vs placebo (95% CI)", "setting": "2.5 mg OD, Day 7", "result": "−36.2 (−61.2, −11.3)* mg/dL"},
      {"measurement": "FPG (24 h after dose)", "setting": "5 mg OD, Day 1", "result": "132 ± 12", "unit": "mg/dL"},
      {"measurement": "FPG (24 h after dose) LS mean difference vs placebo (95% CI)", "setting": "5 mg OD, Day 1", "result": "−20.8 (−29.5, −12.1)* mg/dL"},
      {"measurement": "MPG0–16h", "setting": "5 mg OD, Day 1", "result": "173 ± 26.7", "unit": "mg/dL"},
      {"measurement": "MPG0–16h LS mean difference vs placebo (95% CI)", "setting": "5 mg OD, Day 1", "result": "−27.4 (−37.4, −17.4)* mg/dL"},
      {"measurement": "Plasma glucose AUC0–4h (after breakfast)", "setting": "5 mg OD, Day 1", "result": "752 ± 87.6", "unit": "mg·h/dL"},
      {"measurement": "Plasma glucose AUC0–4h (after breakfast) LS mean difference vs placebo (95% CI)", "setting": "5 mg OD, Day 1", "result": "−100 (−154, −46.5)* mg h/dL"},
      {"measurement": "Plasma glucose AUC4–8h (after lunch)", "setting": "5 mg OD, Day 1", "result": "710 ± 120", "unit": "mg·h/dL"},
      {"measurement": "Plasma glucose AUC4–8h (after lunch) LS mean difference vs placebo (95% CI)", "setting": "5 mg OD, Day 1", "result": "−104 (−183, −25.1)* mg h/dL"},
      {"measurement": "Plasma glucose AUC12–16h (after dinner)", "setting": "5 mg OD, Day 1", "result": "766 ± 118", "unit": "mg·h/dL"},
      {"measurement": "Plasma glucose AUC12–16h (after dinner) LS mean difference vs placebo (95% CI)", "setting": "5 mg OD, Day 1", "result": "−133 (−184, −81.7)* mg h/dL"},
      {"measurement": "Plasma glucose C max0–4h (after breakfast)", "setting": "5 mg OD, Day 1", "result": "231 ± 16.6", "unit": "mg/dL"},
      {"measurement": "Plasma glucose C max4–8h (after lunch)", "setting": "5 mg OD, Day 1", "result": "207 ± 33.1", "unit": "mg/dL"},
      {"measurement": "Plasma glucose C max4–8h (after lunch) LS mean difference vs placebo (95% CI)", "setting": "5 mg OD, Day 1", "result": "−32.4 (−56.5, −8.28)* mg/dL"},
      {"measurement": "Plasma glucose C max12–16h (after dinner)", "setting": "5 mg OD, Day 1", "result": "225 ± 33.2", "unit": "mg/dL"},
      {"measurement": "Plasma glucose C max12–16h (after dinner) LS mean difference vs placebo (95% CI)", "setting": "5 mg OD, Day 1", "result": "−41.8 (−60.2, −23.5)* mg/dL"},
      {"measurement": "FPG (24 h after dose)", "setting": "5 mg OD, Day 7", "result": "126 ± 13", "unit": "mg/dL"},
      {"measurement": "FPG (24 h after dose) LS mean difference vs placebo (95% CI)", "setting": "5 mg OD, Day 7", "result": "−30.6 (−43.1, −18.1)* mg/dL"},
      {"measurement": "MPG0–16h", "setting": "5 mg OD, Day 7", "result": "168 ± 27.8", "unit": "mg/dL"},
      {"measurement": "MPG0–16h LS mean difference vs placebo (95% CI)", "setting": "5 mg OD, Day 7", "result": "−38.9 (−55.7, −22.1)* mg/dL"},
      {"measurement": "Plasma glucose AUC0–4h (after breakfast)", "setting": "5 mg OD, Day 7", "result": "708 ± 87.5", "unit": "mg·h/dL"},
      {"measurement": "Plasma glucose AUC0–4h (after breakfast) LS mean difference vs placebo (95% CI)", "setting": "5 mg OD, Day 7", "result": "−162 (−239, −84.9)* mg h/dL"},
      {"measurement": "Plasma glucose AUC4–8h (after lunch)", "setting": "5 mg OD, Day 7", "result": "710 ± 105", "unit": "mg·h/dL"},
      {"measurement": "Plasma glucose AUC4–8h (after lunch) LS mean difference vs placebo (95% CI)", "setting": "5 mg OD, Day 7", "result": "−184 (−284, −84.3)* mg h/dL"},
      {"measurement": "Plasma glucose AUC12–16h (after dinner)", "setting": "5 mg OD, Day 7", "result": "755 ± 137", "unit": "mg·h/dL"},
      {"measurement": "Plasma glucose AUC12–16h (after dinner) LS mean difference vs placebo (95% CI)", "setting": "5 mg OD, Day 7", "result": "−131 (−205, −57.5)* mg h/dL"},
      {"measurement": "Plasma glucose C max0–4h (after breakfast)", "setting": "5 mg OD, Day 7", "result": "222 ± 19.4", "unit": "mg/dL"},
      {"measurement": "Plasma glucose C max4–8h (after lunch)", "setting": "5 mg OD, Day 7", "result": "211 ± 35.1", "unit": "mg/dL"},
      {"measurement": "Plasma glucose C max4–8h (after lunch) LS mean difference vs placebo (95% CI)", "setting": "5 mg OD, Day 7", "result": "−41.0 (−69.8, −12.1)* mg/dL"},
      {"measurement": "Plasma glucose C max12–16h (after dinner)", "setting": "5 mg OD, Day 7", "result": "223 ± 38.8", "unit": "mg/dL"},
      {"measurement": "Plasma glucose C max12–16h (after dinner) LS mean difference vs placebo (95% CI)", "setting": "5 mg OD, Day 7", "result": "−33.7 (−58.4, −9.02)* mg/dL"}
    ]}
  ]
}
